A selection: hits, their analogues and other compounds. The true share with any hit is near 1.9%.
procasp3 activ = procaspase-3 (human) activation; P42574; recombinant procaspase-3 D3A, Ac-DEVD-pNA absorbance 405 nm; activation, % at 8.5 µM; 0.11% of 330,000 active; AID 463141;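 active means activation above the mean of all tested compounds plus 3 SD, cut at about 21% in these data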;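 further: 0% = DMSO alone and 100% = DMSO wells spiked with extra 5 µM PC-3 D3A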
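Assay system: Procaspase-3 D3A mutant, all three cleavage aspartates alanine. Buffer or medium: Zinc-free HEPES saline buffer with Triton X-100. Times: 1 h compound preincubation, 2 h substrate hydrolysis at 25 °C. Measured by: 405 nm absorbance of p-nitroaniline, reads at 0 and 120 min. Read-out basis: percent activation relative to control range. Replicates: singlicate.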
UBC13 inh = blocks human UBC13 polyubiquitin chain formation; TR-FRET; P61088; inhibition, % at 20 µM; 0.47% of 330,000 active; in the data active means inhibition above about 45%, passing the limit was not always enough
PHOSPHO1 block = inhibitors of human PHOSPHO1 phosphatase. Q8TCT1. recombinant PHOSPHO1, absorbance phosphatase assay. inhibition, % at 13.3 µM. 1.1% of 290,000 active. AID 1565; in the data active means inhibition above about 60%
Target sequence (Q8TCT1 whole entry, looked up): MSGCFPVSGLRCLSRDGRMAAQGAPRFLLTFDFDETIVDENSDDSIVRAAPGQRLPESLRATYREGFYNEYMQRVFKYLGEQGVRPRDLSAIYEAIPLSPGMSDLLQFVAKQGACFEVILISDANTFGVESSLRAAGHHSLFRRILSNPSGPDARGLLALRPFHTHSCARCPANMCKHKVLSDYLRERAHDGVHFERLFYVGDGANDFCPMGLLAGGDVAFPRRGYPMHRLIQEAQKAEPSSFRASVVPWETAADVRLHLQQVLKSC
IDE act = IDE (human) activation, cell-based | activation, % at 5.96 µM | 0.073% of 340,000 active | AID 493087 | P14735 | HEK cells, FAbeta-B cleavage, fluorescence polarization; 0% vehicle, 100% cell-free pure enzyme wells;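 active means activation above the mean of all tested compounds plus 3 SD, set per screening campaign, cut at about 17% in these data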
procasp7 counter = counter-screen: procaspase-7 (human) activation. P55210. recombinant procaspase-7, Ac-DEVD-pNA absorbance 405 nm; D23A/D198A/D206A triple mutant, cannot self-cleave; scale: DMSO 0, 5 µM enzyme 100. activation, % at 8.5 µM. 0.093% of 330,000 active;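 active means percent activation above the screen-wide mean plus 3 SD, cut at about 25% in these data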
Target sequence (P55210 whole entry D23A/D198A/D206A): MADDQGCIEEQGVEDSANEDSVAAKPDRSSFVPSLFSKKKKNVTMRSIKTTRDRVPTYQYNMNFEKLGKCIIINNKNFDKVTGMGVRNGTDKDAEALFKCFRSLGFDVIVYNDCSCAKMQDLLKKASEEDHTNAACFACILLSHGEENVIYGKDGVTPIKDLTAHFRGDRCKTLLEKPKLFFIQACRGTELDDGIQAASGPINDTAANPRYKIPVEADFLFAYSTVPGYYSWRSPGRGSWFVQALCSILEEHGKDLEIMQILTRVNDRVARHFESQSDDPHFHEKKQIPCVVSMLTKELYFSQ
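System: Procaspase-7 triple mutant (PC-7 D3A); measure: % activation from two-timepoint absorbance difference, scaled to controls; times: 1 h compound preincubation, 2 h substrate cleavage, 25 °C; also added: Ac-DEVD-pNA substrate, 400 µM as added; measured by: Epi-absorbance of released pNA at 405 nm, two timepoints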
IDE inh = inhibitors of human insulin-degrading enzyme in cells; AID 434962; inhibition, % at 5.59 µM; 0.41% of 320,000 active; HEK cells, FAbetaB cleavage, fluorescence polarization; P14735;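 active means percent inhibition above the average of all tested compounds plus 3 SD, set per screening campaign, cut at about 16% in these data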;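 further: IDE supplied by intact live HEK cells; FP after avidin binding of uncleaved biotin substrate so inhibition keeps polarization high; 0% = DMSO wells and 100% = 60 µM reference IDE inhibitor Ii1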
Numbers without * were called inactive.

Results for COc1ccc(N(CC(=O)NCc2ccccc2OC)S(=O)(=O)c2ccccc2)cc1 ?
procasp3 activ: 12; UBC13 inh: -3; PHOSPHO1 block: 30; IDE act: 6; procasp7 counter: -7; IDE inh: 2

What do the screens show for `O=P1(NC2CCCC2)OCC2(CO1)COP(=O)(NC1CCCC1)OC2` (stereo unspecified)?
IDE act: 4

Results for CCOC(=O)c1ccc(S(=O)(=O)N2CCC(N3CCCCC3)CC2)cc1 ?
procasp3 activ: 9; UBC13 inh: 47*; PHOSPHO1 block: 18; IDE act: 0; procasp7 counter: 8; IDE inh: 4

How did O=C(O)CC(Cn1[nH]nnc1=S)c1ccccc1 (stereo unspecified) do in these assays?
procasp3 activ: -6; UBC13 inh: 6; PHOSPHO1 block: 94*; IDE act: -4; procasp7 counter: 9; IDE inh: 5

How did N#Cc1c(N)c(C#N)c(-c2ccc3c(c2)OCO3)c2c1CCCC2 do in these assays?
procasp3 activ: 5; UBC13 inh: 19; PHOSPHO1 block: -22; IDE act: -5; procasp7 counter: 2; IDE inh: 4

How did O=C1NC[C@H](Cc2ccccc2)N(C[C@H]2CCCN2C[C@H](Cc2ccccc2)N2C[C@H](Cc3ccc(O)cc3)N(CCc3ccccc3)C(=O)C2=O)C1=O do in these assays?
IDE act: 3

How did Nn1c(SCC(=O)Nc2ccc(F)cc2F)nnc1-c1cccnc1 do in these assays?
procasp3 activ: 7; UBC13 inh: 2; PHOSPHO1 block: 2; IDE act: -3; procasp7 counter: 12; IDE inh: -5

Results for Cn1cnc([N+](=O)[O-])c1Sc1ncccc1N ?
procasp3 activ: 0; UBC13 inh: -6; PHOSPHO1 block: 102*; IDE act: 0; procasp7 counter: 7; IDE inh: 2

How did Clc1ccc(-c2ccc(-c3nn4c(-c5ccco5)nnc4s3)o2)cc1 do in these assays?
procasp3 activ: -4; UBC13 inh: 26; IDE act: -4; procasp7 counter: -16; IDE inh: 0

Results for Cc1nc2ccc3nc(NC(=O)c4ccc5c(c4)OCCO5)sc3c2s1 ?
procasp3 activ: -3; UBC13 inh: -3; PHOSPHO1 block: -4; IDE act: 1; procasp7 counter: 9; IDE inh: -7

Results for Cc1ccc(NC(=O)CSc2nnc(-c3ccncc3)o2)cc1C ?
procasp3 activ: 3; UBC13 inh: -3; PHOSPHO1 block: 50; procasp7 counter: 5; IDE inh: -5

How did O=C(Oc1csc(=S)n1C(=O)c1ccccc1)c1ccccc1 do in these assays?
procasp3 activ: -6; UBC13 inh: -11; PHOSPHO1 block: 83*; IDE act: 1; procasp7 counter: -13; IDE inh: -4

What do the screens show for `CC(C)N(Cc1cnn(C)c1)C(=O)C1CCC(=O)N(CCc2cccc(F)c2)C1` (stereo unspecified)?
UBC13 inh: -5; PHOSPHO1 block: 61*; IDE act: 3

What do the screens show for `CCCn1c(SCc2cc(=O)oc3ccc4ccccc4c23)n[nH]c1=O`?
procasp3 activ: 7; UBC13 inh: -9; PHOSPHO1 block: 92*; IDE act: 2; procasp7 counter: -8; IDE inh: 6

What do the screens show for `Cc1ccc(NC(=O)Cn2ncc3c([nH]c4ccccc43)c2=O)cc1Cl`?
procasp3 activ: 10; UBC13 inh: -12; PHOSPHO1 block: 63*; IDE act: 2; procasp7 counter: 5; IDE inh: 4

How did O=C(CSc1nc2[nH]ncc2c(=O)[nH]1)Nc1ccccc1F do in these assays?
procasp3 activ: -11; UBC13 inh: 2; IDE act: -2; procasp7 counter: 3; IDE inh: 3

Results for COc1ccc(-n2c(COc3ccc(C)cc3)nnc2SCc2ccc(C#N)cc2)cc1 ?
procasp3 activ: 4; UBC13 inh: 10; PHOSPHO1 block: 73*; IDE act: -1; procasp7 counter: 9; IDE inh: 1

How did Cc1ccc(C(=O)OCC(=O)Nc2sc3c(c2C#N)CCCC3)cc1NC(=O)c1ccco1 do in these assays?
procasp3 activ: 6; UBC13 inh: -6; PHOSPHO1 block: 64*; IDE act: 4; procasp7 counter: 0; IDE inh: 1

What do the screens show for `CC(=O)OC1CC[C@@]2(C)C(CCC3C2CC(=O)[C@@]2(C)C3CC3CC(C)=CC(=O)C32)C1` (stereo partly specified)?
PHOSPHO1 block: 27; IDE act: -1

Results for CCC(C)NC(=O)CCn1ccc2cc(S(=O)(=O)N3CCCC3)ccc21 (stereo unspecified) ?
procasp3 activ: -6; UBC13 inh: 2; PHOSPHO1 block: 30; IDE act: -1; procasp7 counter: 0; IDE inh: 4

Results for CCCCN1CNC(=S)N(c2cc(C)ccc2C)C1 ?
procasp3 activ: 2; UBC13 inh: 6; PHOSPHO1 block: 61*; IDE act: -2; procasp7 counter: 5; IDE inh: 4

What do the screens show for `C#CCOCCOCCOCCNc1nc(N2CCN(C(=O)CCCCCCCCCCNC(=O)[C@H](CCCCN)n3cc(CCO)nn3)CC2)nc(N2CCN(C(=O)CCCCCCCCCCNC(=O)[C@H](CCCN=C(N)N)n3cc(C[C@@H](C)CC)nn3)CC2)n1`?
procasp3 activ: -5; UBC13 inh: 125*; IDE act: 40*; procasp7 counter: -11; IDE inh: 1

Results for Cc1ccc(CNC(=O)c2ccc(CN3CCOCC3)cc2)cc1 ?
procasp3 activ: 1; UBC13 inh: 6; PHOSPHO1 block: 84*; IDE act: 0; procasp7 counter: 11; IDE inh: 1

How did Nc1c(C(=O)c2ccc(Cl)cc2)sc2nsc(SCCN3CCOCC3)c12 do in these assays?
procasp3 activ: -15; UBC13 inh: -6; PHOSPHO1 block: 63*; IDE act: -25; procasp7 counter: -24; IDE inh: 4

Results for CC(=O)N1CC(C)Oc2ccc(S(=O)(=O)NC(CC(=O)O)c3ccccc3C)cc21 (stereo unspecified) ?
procasp3 activ: 10; UBC13 inh: -4; PHOSPHO1 block: 65*; IDE act: 5; procasp7 counter: 4; IDE inh: -1

How did C=CCNC(=S)NNC(=O)c1csc(C)c1CC do in these assays?
procasp3 activ: 1; UBC13 inh: -7; PHOSPHO1 block: 81*; IDE act: 3; procasp7 counter: 4; IDE inh: -2

How did COc1ccc(C(=O)NC2CCCCCCC2)cc1OC do in these assays?
procasp3 activ: -2; UBC13 inh: 8; IDE act: 2; procasp7 counter: 3; IDE inh: 6

Compound activity from PubChem.
